Reference: ChEMBL document CHEMBL3244380, “Preparation and antitumor activity of 1-aryl-3,3-dimethyltriazene derivatives” (1977)

Experiment: Antitumor activity against mouse TLX5 cells allografted in CBA/LAC mouse assessed as increase in life span at 2.5 mg/kg, ip from day 3 to 7 from tumor inoculation relative to control
Format: functional
Details: TLX-5, ip, 72 h, route intraperitoneal
Outline: (§1)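 TLX5 lymphoma cells implanted subcutaneously in the inguinal region of female CBA/LAC mice. Drug given as a freshly made solution in acetone–arachis oil 10/90 (v:v), intraperitoneally once daily from day 3 to 7 after tumour inoculation. Five animals per dose level, ten controls. Read-out was %ILS over controls, with analysis of variance used for significance.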
Molecule CCCN(CCC)NC(=O)c1ccc(/N=N/N(C)C)cc1 has an ILS at 2.5 mg/kg of -3.7%.

Experiment: Antitumor activity against mouse TLX5 cells allografted in CBA/LAC mouse assessed as increase in life span at 3.12 mg/kg, ip from day 3 to 7 from tumor inoculation relative to control
Format: functional
Details: TLX-5, ip, 72 h, route intraperitoneal
Outline: as §1
CN(C)/N=N/c1ccc(S(=O)(=O)N(CCCl)CCCl)cc1 gave an ILS at 3.12 mg/kg of -3.7%.

Experiment: Antitumor activity against mouse TLX5 cells allografted in CBA/LAC mouse assessed as increase in life span at 5 mg/kg, ip from day 3 to 7 from tumor inoculation relative to control
Format: functional
Details: TLX-5, ip, 72 h, route intraperitoneal
Outline: as §1
In the case of CCCN(CCC)NC(=O)c1ccc(/N=N/N(C)C)cc1, the ILS at 5 mg/kg is reported as -3.7%.

Experiment: Antitumor activity against mouse TLX5 cells allografted in CBA/LAC mouse assessed as increase in life span at 6.25 mg/kg, ip from day 3 to 7 from tumor inoculation relative to control
Format: functional
Details: TLX-5, ip, 72 h, route intraperitoneal
Outline: as §1
With CN(C)/N=N/c1ccc(C(=O)N=[N+]=[N-])cc1 the ILS at 6.25 mg/kg was -1%.
CN(C)/N=N/c1ccc(S(=O)(=O)N(CCCl)CCCl)cc1 gave an ILS at 6.25 mg/kg of -3.7%.

Experiment: Antitumor activity against mouse TLX5 cells allografted in CBA/LAC mouse assessed as increase in life span at 10 mg/kg, ip from day 3 to 7 from tumor inoculation relative to control
Format: functional
Details: TLX-5, ip, 72 h, route intraperitoneal
Outline: as §1
CN(C)/N=N/c1ccc(C(=O)NN)cc1 showed an ILS at 10 mg/kg of 59%.
Molecule CCCN(CCC)NC(=O)c1ccc(/N=N/N(C)C)cc1 has an ILS at 10 mg/kg of 0%.

Experiment: Antitumor activity against mouse TLX5 cells allografted in CBA/LAC mouse assessed as increase in life span at 12.5 mg/kg, ip from day 3 to 7 from tumor inoculation relative to control
Format: functional
Details: TLX-5, ip, 72 h, route intraperitoneal
Outline: as §1
In the case of CCCNC(=O)NNC(=O)c1ccc(/N=N/N(C)C)cc1, the ILS at 12.5 mg/kg is reported as -1%.
CCNC(=S)NNC(=O)c1ccc(/N=N/N(C)C)cc1 gave an ILS at 12.5 mg/kg of -1%.
In the case of CN(C)/N=N/c1ccc(C(=O)N=[N+]=[N-])cc1, the ILS at 12.5 mg/kg is reported as 4.6%.
Molecule CN(C)/N=N/c1ccc(C(=O)Nn2cnnc2)cc1 has an ILS at 12.5 mg/kg of -1%.
Molecule CN(C)/N=N/c1ccc(S(=O)(=O)Nn2cnnc2)cc1 has an ILS at 12.5 mg/kg of 0.9%.
For CN(C)/N=N/c1ccc(S(=O)(=O)N(C)C)cc1, the ILS at 12.5 mg/kg was 0%.
With CN(C)/N=N/c1ccc(S(=O)(=O)N(CCCl)CCCl)cc1 the ILS at 12.5 mg/kg was -1%.
With COc1ccc(/C=N/NC(=O)c2ccc(/N=N/N(C)C)cc2)c(OC)c1 the ILS at 12.5 mg/kg was 1.9%.

Experiment: Antitumor activity against mouse TLX5 cells allografted in CBA/LAC mouse assessed as increase in life span at 20 mg/kg, ip from day 3 to 7 from tumor inoculation relative to control
Format: functional
Details: TLX-5, ip, 72 h, route intraperitoneal
Outline: as §1
Molecule CN(C)/N=N/c1ccc(C(=O)NN)cc1 has an ILS at 20 mg/kg of 55%.
Molecule CCCN(CCC)NC(=O)c1ccc(/N=N/N(C)C)cc1 has an ILS at 20 mg/kg of 20%.

Experiment: Antitumor activity against mouse TLX5 cells allografted in CBA/LAC mouse assessed as increase in life span at 25 mg/kg, ip from day 3 to 7 from tumor inoculation relative to control
Format: functional
Details: TLX-5, ip, 72 h, route intraperitoneal
Outline: as §1
For CCCNC(=O)NNC(=O)c1ccc(/N=N/N(C)C)cc1, the ILS at 25 mg/kg was 10%.
CCNC(=S)NNC(=O)c1ccc(/N=N/N(C)C)cc1 gave an ILS at 25 mg/kg of 16%.
CN(C)/N=N/c1ccc(C(=O)N=[N+]=[N-])cc1 gave an ILS at 25 mg/kg of 21%.
CN(C)/N=N/c1ccc(C(=O)Nn2cnnc2)cc1 gave an ILS at 25 mg/kg of 32%.
Work on CN(C)/N=N/c1ccc(S(=O)(=O)Nn2cnnc2)cc1 yielded an ILS at 25 mg/kg of 4.6%.
With CN(C)/N=N/c1ccc(S(=O)(=O)N(C)C)cc1 the ILS at 25 mg/kg was 7.5%.
Molecule CN(C)/N=N/c1ccc(S(=O)(=O)N(CCCl)CCCl)cc1 has an ILS at 25 mg/kg of 0%.
In the case of COc1ccc(/C=N/NC(=O)c2ccc(/N=N/N(C)C)cc2)c(OC)c1, the ILS at 25 mg/kg is reported as 19%.

Experiment: Antitumor activity against mouse TLX5 cells allografted in CBA/LAC mouse assessed as increase in life span at 40 mg/kg, ip from day 3 to 7 from tumor inoculation relative to control
Format: functional
Details: TLX-5, ip, 72 h, route intraperitoneal
Outline: as §1
With CN(C)/N=N/c1ccc(C(=O)NN)cc1 the ILS at 40 mg/kg was 57%.
CCCN(CCC)NC(=O)c1ccc(/N=N/N(C)C)cc1 showed an ILS at 40 mg/kg of -32%.

Experiment: Antitumor activity against mouse TLX5 cells allografted in CBA/LAC mouse assessed as increase in life span at 50 mg/kg, ip from day 3 to 7 from tumor inoculation relative to control
Format: functional
Details: TLX-5, ip, 72 h, route intraperitoneal
Outline: as §1
CCCNC(=O)NNC(=O)c1ccc(/N=N/N(C)C)cc1 showed an ILS at 50 mg/kg of 61%.
With CCNC(=S)NNC(=O)c1ccc(/N=N/N(C)C)cc1 the ILS at 50 mg/kg was 18%.
CN(C)/N=N/c1ccc(C(=O)N=[N+]=[N-])cc1 gave an ILS at 50 mg/kg of 46%.
Work on CN(C)/N=N/c1ccc(C(=O)Nn2cnnc2)cc1 yielded an ILS at 50 mg/kg of 47%.
CN(C)/N=N/c1ccc(S(=O)(=O)Nn2cnnc2)cc1 showed an ILS at 50 mg/kg of 0.9%.
For CN(C)/N=N/c1ccc(S(=O)(=O)N(C)C)cc1, the ILS at 50 mg/kg was 9.4%.
With CN(C)/N=N/c1ccc(S(=O)(=O)N(CCCl)CCCl)cc1 the ILS at 50 mg/kg was 2.9%.
COc1ccc(/C=N/NC(=O)c2ccc(/N=N/N(C)C)cc2)c(OC)c1 gave an ILS at 50 mg/kg of 48%.

Experiment: Antitumor activity against mouse TLX5 cells allografted in CBA/LAC mouse assessed as increase in life span at 80 mg/kg, ip from day 3 to 7 from tumor inoculation relative to control
Format: functional
Details: TLX-5, ip, 72 h, route intraperitoneal
Outline: as §1
With CN(C)/N=N/c1ccc(C(=O)NN)cc1 the ILS at 80 mg/kg was 44%.

Experiment: Antitumor activity against mouse TLX5 cells allografted in CBA/LAC mouse assessed as increase in life span at 100 mg/kg, ip from day 3 to 7 from tumor inoculation relative to control
Format: functional
Details: TLX-5, ip, 72 h, route intraperitoneal
Outline: as §1
With CCCNC(=O)NNC(=O)c1ccc(/N=N/N(C)C)cc1 the ILS at 100 mg/kg was 44%.
With CCNC(=S)NNC(=O)c1ccc(/N=N/N(C)C)cc1 the ILS at 100 mg/kg was 55%.
CN(C)/N=N/c1ccc(C(=O)N=[N+]=[N-])cc1 showed an ILS at 100 mg/kg of 51%.
Work on CN(C)/N=N/c1ccc(C(=O)Nn2cnnc2)cc1 yielded an ILS at 100 mg/kg of 49%.
Work on CN(C)/N=N/c1ccc(S(=O)(=O)Nn2cnnc2)cc1 yielded an ILS at 100 mg/kg of 4.6%.
Work on CN(C)/N=N/c1ccc(S(=O)(=O)N(C)C)cc1 yielded an ILS at 100 mg/kg of 34%.
Molecule CN(C)/N=N/c1ccc(S(=O)(=O)N(CCCl)CCCl)cc1 has an ILS at 100 mg/kg of -3.7%.
COc1ccc(/C=N/NC(=O)c2ccc(/N=N/N(C)C)cc2)c(OC)c1 gave an ILS at 100 mg/kg of 52%.

Experiment: Antitumor activity against mouse TLX5 cells allografted in CBA/LAC mouse assessed as increase in life span at 160 mg/kg, ip from day 3 to 7 from tumor inoculation relative to control
Format: functional
Details: TLX-5, ip, 72 h, route intraperitoneal
Outline: as §1
In the case of CN(C)/N=N/c1ccc(C(=O)NN)cc1, the ILS at 160 mg/kg is reported as -46%.

Experiment: Antitumor activity against mouse TLX5 cells allografted in CBA/LAC mouse assessed as increase in life span at 200 mg/kg, ip from day 3 to 7 from tumor inoculation relative to control
Format: functional
Details: TLX-5, ip, 72 h, route intraperitoneal
Outline: as §1
CCCNC(=O)NNC(=O)c1ccc(/N=N/N(C)C)cc1 gave an ILS at 200 mg/kg of 49%.
CCNC(=S)NNC(=O)c1ccc(/N=N/N(C)C)cc1 showed an ILS at 200 mg/kg of -31%.
CN(C)/N=N/c1ccc(C(=O)N=[N+]=[N-])cc1 showed an ILS at 200 mg/kg of -72%.
CN(C)/N=N/c1ccc(C(=O)Nn2cnnc2)cc1 gave an ILS at 200 mg/kg of 28%.
With CN(C)/N=N/c1ccc(S(=O)(=O)Nn2cnnc2)cc1 the ILS at 200 mg/kg was 16%.
For CN(C)/N=N/c1ccc(S(=O)(=O)N(C)C)cc1, the ILS at 200 mg/kg was -36%.
In the case of COc1ccc(/C=N/NC(=O)c2ccc(/N=N/N(C)C)cc2)c(OC)c1, the ILS at 200 mg/kg is reported as 35%.

Experiment: Antitumor activity against mouse TLX5 cells allografted in CBA/LAC mouse assessed as increase in life span at 400 mg/kg, ip from day 3 to 7 from tumor inoculation relative to control
Format: functional
Details: TLX-5, ip, 72 h, route intraperitoneal
Outline: as §1
CCCNC(=O)NNC(=O)c1ccc(/N=N/N(C)C)cc1 gave an ILS at 400 mg/kg of -44%.
With CN(C)/N=N/c1ccc(C(=O)Nn2cnnc2)cc1 the ILS at 400 mg/kg was -14%.
Work on CN(C)/N=N/c1ccc(S(=O)(=O)Nn2cnnc2)cc1 yielded an ILS at 400 mg/kg of 14%.
Work on COc1ccc(/C=N/NC(=O)c2ccc(/N=N/N(C)C)cc2)c(OC)c1 yielded an ILS at 400 mg/kg of -33%.
